Activity calls are given as the source filed them. The rule behind the calls is not given here.
Columns and labels:
[1] = AUC in human plasma at 3 to 225 mg, iv administered as 2 hr infusion; type: ADME, organism-based; design: time 2 hrs, route iv; settings: dose 3-225 mg
SARS-CoV-2 [2] = experiment: Antiviral activity against SARS-COV 2 infected in African green monkey Vero E6 cells assessed as inhibition of viral replication after 48 hrs by qRT-PCR analysis; type: functional, organism-based; settings: Severe acute respiratory syndrome coronavirus 2, Vero C1008, 48 h
SARS-CoV-2 [3] = experiment: Antiviral activity against SARS-COV 2 infected in human Calu-3 cells assessed as inhibition of viral replication after 48 hrs by qRT-PCR analysis; type: functional, organism-based; settings: Severe acute respiratory syndrome coronavirus 2, Calu-3, 48 h
SARS-CoV-2 [4] = experiment: Antiviral activity against SARS-COV 2 infected in human Caco-2 cells assessed as inhibition of viral replication after 48 hrs by qRT-PCR analysis; type: functional, organism-based; settings: Severe acute respiratory syndrome coronavirus 2, Caco-2, 48 h
[5] = Half life in human plasma at 3 to 225 mg, iv administered as 2 hr infusion; type: ADME, organism-based; settings: dose 3-225 mg
[6] = Cmax in Sprague-Dawley rat at 30 mg/kg, iv measured over 48 hrs by HPLC/MS analysis; type: ADME, organism-based; design: dose 30 mg/kg, time 48 hrs, route iv; settings: in vivo
Murine hepatitis virus [7] = experiment: Antiviral activity against MHV-A59 infected in BALB/c mouse assessed as improvement in survival at 100 mg/kg, ig administered at 0.5 hrs post infection followed by 50 mg/kg administered daily measured upto 14 days; type: functional; settings: time <= 14 day
How it was run: (§1)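 Male SPF BALB/c mice, 3–4 weeks old, were inoculated intranasally with 30 μL MHV-A59 in PBS (TCID50 10^-7.125/100 μL). They received 100 mg/kg IG or IP at 0.5 hpi, then 50 mg/kg once daily for the next 4 d. Untreated infected controls received PBS. Survival was followed for 14 d, N = 8 per group.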

[8] = AUC(0 to t) in Sprague-Dawley rat at 30 mg/kg, ig measured over 48 hrs by HPLC/MS analysis; type: ADME, organism-based; design: dose 30 mg/kg, time 48 hrs, route ig; settings: in vivo, po
[9] = Toxicity in BALB/c mouse infected with MHV-A59 assessed as change in body weight at 100 mg/kg, ig administered at 0.5 hrs post infection followed by 50 mg/kg administered daily measured upto 14 days; type: organism-based; settings: in vivo, po, 336 h, time < 14 day
How it was run: (§2)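 MHV-A59-infected male BALB/c mice (3–4 weeks) were dosed 100 mg/kg IG or IP at 0.5 hpi, then 50 mg/kg daily for 4 d. Uninfected drug-treated and PBS-only groups served as controls. Body weight was recorded daily for 14 d, N = 8 per group.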

[10] = Tmax in Sprague-Dawley rat at 30 mg/kg, iv measured over 48 hrs by HPLC/MS analysis; type: ADME, organism-based; settings: in vivo
Murine hepatitis virus [11] = experiment: Antiviral activity against MHV-A59 infected in BALB/c mouse assessed as improvement in survival at 100 mg/kg, ip administered at 0.5 hrs post infection followed by 50 mg/kg administered daily measured upto 14 days; type: functional; settings: time <= 14 day; how it was run: as §1
Murine hepatitis virus [12] = experiment: Antiviral activity against MHV-A59 infected in BALB/c mouse assessed as reduction in viral titer in liver at 100 mg/kg, ig administered at 0.5 hrs post infection followed by 50 mg/kg administered daily measured upto 14 days by qRT-PCR analysis; type: functional; design: scale not given: the % may be the effect or the level left; settings: time <= 14 day
How it was run: (§3)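 Male BALB/c mice were infected intranasally with MHV-A59 and dosed 100 mg/kg IG or IP at 0.5 hpi, then 50 mg/kg daily. Three mice per group were killed at 3 dpi. Liver RNA was extracted and viral load quantified by qRT-PCR against PBS-treated infected controls.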

Vero C1008 = experiment: Cytotoxicity against African green monkey Vero cells assessed as reduction in cell viability upto 50 uM measured for 48 hrs by CCK8 assay; type: toxicity, cell-based; settings: chlorocebus sabaeus, vero c1008, 48 h
How it was run: (§4)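 Vero E6, Calu-3 or Caco-2 cells were seeded at 20 000/well. They were exposed to 0, 0.01, 0.1, 1, 5, 10 or 50 μM compound for 48 h, and viability was read by CCK-8.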

SARS-CoV-2 [13] = experiment: Antiviral activity against SARS-CoV-2 infected in AAV-human ACE2 transduced BALB/c mouse assessed as viral clearance in lungs at 25 mg/kg/day, ip administered 1 day prior to viral infection and measured after 2 days post infection by focus forming assay; type: functional, organism-based; settings: Severe acute respiratory syndrome coronavirus 2, time 3.0 day
[14] = Tmax in Sprague-Dawley rat at 30 mg/kg, ig measured over 48 hrs by HPLC/MS analysis; type: ADME, organism-based; settings: in vivo, po
Murine hepatitis virus [15] = experiment: Antiviral activity against MHV-A59 infected in BALB/c mouse assessed as reduction in viral titer in liver at 100 mg/kg, ip administered at 0.5 hrs post infection followed by 50 mg/kg administered daily measured upto 14 days by qRT-PCR analysis; type: functional; design: scale not given: the % may be the effect or the level left; settings: time <= 14 day; how it was run: as §3
[16] = Toxicity in BALB/c mouse infected with MHV-A59 assessed as change in body weight at 100 mg/kg, ip administered at 0.5 hrs post infection followed by 50 mg/kg administered daily measured upto 14 days; type: organism-based; settings: in vivo, 336 h, time < 14 day; how it was run: as §2
[17] = Oral bioavailability in Sprague-Dawley rat at 30 mg/kg measured over 48 hrs by HPLC/MS analysis; type: ADME, organism-based; settings: in vivo
Calu-3 = experiment: Cytotoxicity against human Calu-3 cells assessed as reduction in cell viability upto 50 uM measured for 48 hrs by CCK8 assay; type: toxicity, cell-based; settings: calu-3, 48 h; how it was run: as §4
[18] = AUC(0 to t) in Sprague-Dawley rat at 30 mg/kg, iv measured over 48 hrs by HPLC/MS analysis; type: ADME, organism-based; design: dose 30 mg/kg, time 48 hrs, route iv; settings: in vivo
Caco-2 = experiment: Cytotoxicity against human Caco-2 cells assessed as reduction in cell viability upto 50 uM measured for 48 hrs by CCK8 assay; type: toxicity, cell-based; settings: caco-2, 48 h; how it was run: as §4
[19] = Toxicity AAV-human ACE2 transduced BALB/c mouse infected with SARS-COV2 assessed as loss of body weight at 25 mg/kg/day, ip administered 1 day prior to viral infection and treated for 8 days; type: organism-based; settings: in vivo, 192 h, time 8 day

Structure (SMILES): CCC(CC)COC(=O)[C@H](C)N[P@](=O)(OC[C@H]1O[C@@](C#N)(c2ccc3c(N)ncnn23)[C@H](O)[C@@H]1O)Oc1ccccc1
- AUC at 2 h [1]: 1.59 µg·h/mL
- IC50 (SARS-CoV-2 [2]): 1.35 µM
- IC50 (SARS-CoV-2 [3]): 0.65 µM
- IC50 (SARS-CoV-2 [4]): 0.58 µM
- half-life [5]: < 60 min

Structure (SMILES): N#C[C@@]1(c2ccc3c(N)ncnn23)O[C@H](CO)[C@@H](O)[C@H]1O [GS-441524]
- Cmax [6]: 164 µg/mL
- Activity (Murine hepatitis virus [7]): 100%
- AUC(0-t) at 48 h [8]: 28.7 µg·h/mL
- AUC at 2 h [1]: 2.23 µg·h/mL
- Activity [9]: Toxic
- IC50 (SARS-CoV-2 [2]): 0.7 µM
- Tmax [10]: 6 min
- Activity (Murine hepatitis virus [11]): 100%
- Activity (Murine hepatitis virus [12]): 99.9%
- Activity (Vero C1008): Non-Toxic
- Activity (SARS-CoV-2 [13]): Active
- Tmax [14]: 56.4 min
- IC50 (SARS-CoV-2 [3]): 3.21 µM
- IC50 (SARS-CoV-2 [4]): 3.62 µM
- Activity (Murine hepatitis virus [15]): 99.9%
- Activity [16]: Toxic
- bioavailability [17]: 4.84%
- Activity (Calu-3): Non-Toxic
- AUC(0-t) at 48 h [18]: 592 µg·h/mL
- Activity (Caco-2): Non-Toxic
- Activity [19]: Non-Toxic
